From PubChem
Only some compounds are listed: those with a hit (about 1.4% of all), similar ones and a draw of the others.
m-calpain inh = calpain II (pig) inhibition; inhibition, % at 16 µM; purified calpain II, fluorogenic peptide substrate, 30 min; hit rate 0.37% among 220,000;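 active = inhibition above about 50%, limit read from the data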
FXIIa inh 1536 = factor XIIa (human) inhibition. P00748. purified FXIIa, Boc-QGR-AMC fluorogenic substrate, 2 h. inhibition, % at 5 µM. hit rate 0.3% among 220,000. AID 800; in the data active = inhibition above about 40%;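 also: 0% = enzyme with no compound and 100% = blank without enzyme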
Thrombin inh = inhibitors of human thrombin; P00734; alpha-thrombin, Boc-VPR-AMC fluorogenic substrate cleavage; inhibition, % at 5 µM; hit rate 0.26% among 220,000; AID 1046;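 active = inhibition at or above 40%; inactive = inhibition below 40%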;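 also: 0% = enzyme with no compound and 100% = wells without enzyme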
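System: human alpha-thrombin protein; Compound dosing: one concentration per compound, 5 µM, with 0.2% DMSO; Timing: reaction at room temperature; Technique: AMC fluorescence, 355/460 nm; Controls: enzyme without compound as high, wells lacking enzyme as low.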
hK5 inh = kallikrein 5 (human) inhibition. recombinant hK5, fluorogenic AMC substrate cleavage. hit rate 0.59% among 210,000. inhibition, % at 5 µM;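 active = inhibition of 40% or more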;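 also: 0% = enzyme controls without compound and 100% = no-enzyme blanks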
FXIa inh = factor XIa (human) inhibition | inhibition, % at 5 µM | purified FXIa, Boc-Glu-Ala-Arg-AMC fluorogenic substrate | hit rate 0.14% among 220,000 | AID 798 | P03951;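 active = inhibition of at least 40%; inactive = inhibition below 40%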;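 also: fluorescence of freed AMC excited at 355 nm; 0% = enzyme without compound and 100% = no enzyme blank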
Target sequence (P03951 19-387 limits assumed): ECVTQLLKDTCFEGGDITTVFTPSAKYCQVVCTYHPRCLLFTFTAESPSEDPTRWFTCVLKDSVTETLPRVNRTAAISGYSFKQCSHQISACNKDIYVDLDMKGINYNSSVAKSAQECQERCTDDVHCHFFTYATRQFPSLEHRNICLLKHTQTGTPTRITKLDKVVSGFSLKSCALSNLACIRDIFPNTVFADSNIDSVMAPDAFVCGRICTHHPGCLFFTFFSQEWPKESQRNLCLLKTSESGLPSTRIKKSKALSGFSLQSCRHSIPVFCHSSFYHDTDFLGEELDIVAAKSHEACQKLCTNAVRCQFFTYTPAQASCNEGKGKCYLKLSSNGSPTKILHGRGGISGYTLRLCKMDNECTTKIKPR
Target sequence (P03951 388-625 limits assumed): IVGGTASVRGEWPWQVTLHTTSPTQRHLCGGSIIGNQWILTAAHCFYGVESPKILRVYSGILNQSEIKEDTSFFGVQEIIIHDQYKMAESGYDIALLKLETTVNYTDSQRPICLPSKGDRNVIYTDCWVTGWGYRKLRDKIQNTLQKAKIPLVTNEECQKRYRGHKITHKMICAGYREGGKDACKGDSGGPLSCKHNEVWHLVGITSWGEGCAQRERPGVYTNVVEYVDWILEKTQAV
Numbers without * were called inactive.

CC(=O)Oc1ccccc1C1C[C@]2(C)CC(=O)NC2N1C(C)=O (some centres undefined) was read as m-calpain inh 5.7, FXIIa inh 1536 3.0, Thrombin inh -2.1 and FXIa inh -2.5.
Screening Cn1c2c(c3ccccc31)CCSC2=O returned m-calpain inh -6.5, FXIIa inh 1536 71.5*, Thrombin inh -0.3, hK5 inh 2.4 and FXIa inh 10.9.
Screening C=C(C)COc1ccc(-c2[nH]ncc2Oc2ccccc2OCC)c(O)c1 returned m-calpain inh 45.4, FXIIa inh 1536 15.7, Thrombin inh -1.0, hK5 inh 13.2 and FXIa inh 3.2.
For CCOC(=O)c1cnn(-c2ccccc2)c1NC(=O)CN1CCCCC1 the results were m-calpain inh -16.0, FXIIa inh 1536 5.8, Thrombin inh 1.9, hK5 inh 4.3 and FXIa inh 5.4.
Screening COC(=O)c1ccc(COC(=O)CNS(=O)(=O)c2ccccc2)cc1 returned m-calpain inh 22.5, FXIIa inh 1536 26.4, Thrombin inh 54.7*, hK5 inh 23.3 and FXIa inh 30.9.
For COc1cc([N+](=O)[O-])ccc1-c1ccc(/C=N/NC(=O)c2ccccc2O)o1 the results were m-calpain inh 53.5*, FXIIa inh 1536 6.6, Thrombin inh 0.5, hK5 inh -2.5 and FXIa inh -0.3.
Screening C=CCOC(=O)C(C#N)c1nc2ccccc2nc1N1CCN(Cc2ccccc2)CC1 (centres undefined) returned m-calpain inh -8.2, FXIIa inh 1536 -8.2, Thrombin inh 6.3, hK5 inh 45.6* and FXIa inh 3.0.
CN(CC1CCCO1)S(=O)(=O)c1ccc(C(=O)Nc2ccc3c(c2)OCO3)cc1 (centres undefined) was read as m-calpain inh 10.6, FXIIa inh 1536 28.8, Thrombin inh 5.3, hK5 inh 61.2* and FXIa inh 34.2.
COC(=O)[C@@]1(Cc2ccc(F)cc2)[C@H]2c3cc(C(=O)N4CCCC4)n(CCc4ccccn4)c3C[C@H]2CN1C(=O)c1ccccc1 was read as m-calpain inh -35.2, FXIIa inh 1536 11.8, Thrombin inh 1.1, hK5 inh -5.2 and FXIa inh 8.3.
For COc1cccc(C(=O)NC2CCN(C(=O)N3c4ccccc4Sc4ccccc43)CC2)c1 the results were m-calpain inh 39.9, FXIIa inh 1536 12.5, Thrombin inh 1.5, hK5 inh -8.0 and FXIa inh 1.2.
Screening O=c1[nH]nc(SCc2nnc(-c3ccc([N+](=O)[O-])cc3)o2)n1C1CCCCC1 returned m-calpain inh 10.0, FXIIa inh 1536 6.2, Thrombin inh 43.9*, hK5 inh 1.3 and FXIa inh -0.3.
CCC(=O)Nc1ccc(NC(=O)CSc2nnnn2-c2ccc3c(c2)OCCO3)cc1 was read as m-calpain inh 13.5, FXIIa inh 1536 7.4, Thrombin inh -0.4, hK5 inh -0.3 and FXIa inh -1.5.
Screening Cc1cc(C)cc(OCc2nnc(N)s2)c1 returned m-calpain inh 4.7, FXIIa inh 1536 4.5, Thrombin inh -8.5, hK5 inh 0.0 and FXIa inh -1.5.
For O=C(C1CC1)N1CCc2cc(Br)cc(S(=O)(=O)N3CCCCCC3)c21 the results were m-calpain inh 14.6, FXIIa inh 1536 19.1, Thrombin inh 4.8, hK5 inh 0.7 and FXIa inh 4.3.
`CCc1nc2oc3ccccc3c(=O)c2c(=O)n1Cc1ccccc1` gave m-calpain inh 21.3, FXIIa inh 1536 -2.8, Thrombin inh -2.2, hK5 inh -7.4 and FXIa inh 0.4.
Screening COc1ccccc1OCCC(=O)OCC(=O)Nc1ccc(Br)cc1F returned m-calpain inh -3.7, FXIIa inh 1536 5.2, Thrombin inh -11.6, hK5 inh -3.2 and FXIa inh -3.8.
For COc1ccc(CN(C(=O)c2snc(C(N)=O)c2N)C(C(=O)NC(C)(C)C)c2ccco2)cc1 (centres undefined) the results were m-calpain inh -106.8, FXIIa inh 1536 43.1*, Thrombin inh -2.9, hK5 inh 11.1 and FXIa inh -8.7.
Screening O=C(NCCSc1ccccc1)c1ccccc1 returned m-calpain inh -14.9, FXIIa inh 1536 -0.4, Thrombin inh -0.4, hK5 inh 89.0* and FXIa inh -6.4.
For O=C(c1ccco1)N1N=C(c2ccc(Br)cc2)CC1(O)C(F)(F)F (centres undefined) the results were m-calpain inh 32.4, FXIIa inh 1536 7.3, Thrombin inh -4.1, hK5 inh 1.7 and FXIa inh -2.4.
Screening O=C1C(Cl)=C(Nc2cccc(O)c2)C(=O)N1Cc1ccccc1 returned m-calpain inh -10.2, FXIIa inh 1536 8.6, Thrombin inh -4.1, hK5 inh -5.3 and FXIa inh 2.6.
`CCS(=O)(=O)C(C)(CCl)C(=O)Nc1ccc(C(=O)OC)cc1` (centres undefined) gave m-calpain inh -18.8, FXIIa inh 1536 4.9, Thrombin inh -4.8, hK5 inh -1.5 and FXIa inh -3.6.
Screening CC1(C(=O)OCc2cc(=O)n3cc(Br)ccc3n2)CC1(Cl)Cl (centres undefined) returned m-calpain inh -16.2, FXIIa inh 1536 4.9, Thrombin inh 8.7, hK5 inh 1.0 and FXIa inh 1.6.
`O=C(N/N=C1/CCCc2ccccc21)c1cc([N+](=O)[O-])cc([N+](=O)[O-])c1` gave m-calpain inh 74.3*, FXIIa inh 1536 12.3, hK5 inh 2.3 and FXIa inh 3.5.
Screening S=C(CN1CCCC1=S)NCCc1ccccc1 returned m-calpain inh 0.0, FXIIa inh 1536 5.5, Thrombin inh -1.2, hK5 inh 0.8 and FXIa inh 3.5.
CCN1CCN(CC(=O)Nc2cccc(C)c2C)C(=O)C1=O was read as m-calpain inh -15.9, FXIIa inh 1536 11.4, Thrombin inh -4.6, hK5 inh -0.2 and FXIa inh 3.5.
Screening CC(=O)c1sc(-c2ccc(F)cc2F)nc1C returned m-calpain inh -5.2, FXIIa inh 1536 3.3, Thrombin inh -1.7, hK5 inh 5.3 and FXIa inh 7.8.
For S=C(NCCN1CCOCC1)Nc1ccc(Cl)cc1 the results were m-calpain inh 14.5, FXIIa inh 1536 14.1, Thrombin inh 20.1, hK5 inh 46.5* and FXIa inh 20.3.
For Cc1cc(=O)[nH]c(SCC(=O)NCC2CCCO2)n1 (centres undefined) the results were m-calpain inh -11.6, FXIIa inh 1536 2.2, Thrombin inh 41.7*, hK5 inh -2.8 and FXIa inh -6.8.
O=S(=O)(Nc1ccc(-n2cccc2)cc1)c1ccc(Cl)cc1Cl was read as m-calpain inh 65.3*, FXIIa inh 1536 9.1, Thrombin inh 6.7, hK5 inh -10.0 and FXIa inh -9.1.
Screening COc1ccc(NC(=S)N/N=C2\CC(C)(C)Oc3ccc(O)cc32)cc1 returned m-calpain inh -18.2, FXIIa inh 1536 1.0, Thrombin inh 3.0, hK5 inh -23.2 and FXIa inh 9.8.
`CCNC(=S)N(CCc1c(C)[nH]c2ccc(Cl)cc12)Cc1ccco1` gave m-calpain inh 58.6*, FXIIa inh 1536 6.4, Thrombin inh -16.3, hK5 inh -1.4 and FXIa inh -4.5.
Screening COC(=O)c1ccc2nc(NC(=O)C(C)C)sc2c1 returned m-calpain inh 24.1, FXIIa inh 1536 2.4, Thrombin inh -9.3, hK5 inh -7.9 and FXIa inh -2.8.
COc1ccc(N2CCN(C(CNS(C)(=O)=O)c3ccco3)CC2)cc1 (centres undefined) was read as m-calpain inh -0.8, FXIIa inh 1536 -2.9, Thrombin inh -4.6, hK5 inh -15.0 and FXIa inh -8.5.
